Experimental findings from PMC3919449 (Chemistry & biology, 2013) are described below.

The structures appear in SMILES notation.

For assay [1], the system named is BE(2)-C cells. Put plainly: GE-HTS neuroblastoma differentiation signature in BE. It counts as cell-based. Particulars: for induction of the differentiation signature (differentiation score): two days of treatment. In outline:
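In BE(2)-C cells with 2 nM cisRA as differentiation enhancer, test compound applied at eight concentrations in duplicate for 2 days. Controls were 1 μM cisRA (positive) and DMSO (negative), plus a cisRA dose-response plate per run. GE-HTS gave the differentiation score. AUC: cubic natural spline at 50 points over log dose, trapezoid areas against the mean DMSO score, divided by log-concentration range.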

The subject of a further assay is SH-SY5Y. Description: GE-HTS neuroblastoma differentiation signature in SH-SY5Y. It counts as cell-based. Conditions: second cell line.
A further assay deals with HDACs 4-9. Description: HDAC activity assay, other HDACs. It counts as biochemical. Conditions: HDACs 4-9, same concentration range. In outline:
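Recombinant full-length HDAC preincubated 3 h with test compound, then fluorogenic substrate at Km: MAZ1600 for HDAC6 (9 μM); MAZ1675 for HDAC4 (10 μM), 5 (40 μM), 7 (22 μM), 8 (282 μM), 9 (26 μM). Trypsin-coupled AMC release read every 5 min; linear-range rate normalized to DMSO (<0.5%); IC50 by unconstrained logistic regression.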

In assay [2] the test system is Kelly, LAN-1, BE(2)-C, and SH-SY5Y. Description: GE-HTS differentiation signature in four neuroblastoma cell lines. It counts as cell-based. Conditions: two day and five day time points. Summed up:
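Cells grown in DMEM with 10% FBS and 1% penicillin-streptomycin with glutamine, then exposed to the test compound over a concentration range for 2 or 5 days. Read-out is GE-HTS: ligation-mediated amplification with fluorescent bead detection of 59 signature genes. Differentiation score is the signature-gene expression divided by mean control-gene expression, summed with weights/signs from cisRA vs DMSO controls. Four replicates; one-way ANOVA with Bonferroni versus DMSO.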

The test system of assay [3] is BE(2)-C cells. Put plainly: NF-M immunofluorescence, morphologic changes. It counts as cell-based. Particulars: NF-M labeling. In outline: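 BE(2)-C cells treated in duplicate with DMSO vehicle or the test compound for 72 h. Cells washed, fixed in 4% formaldehyde and permeabilized with 0.2% Triton X-100. Stained with monoclonal anti-NF-M and an Alexa Fluor 568 secondary. Mounted in antifade with DAPI counterstain; neurite projections examined.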

Assay [4] relates to Kelly, LAN-1, BE(2)-C, and SH-SY5Y. Description: ATP-based viability. Conditions: four neuroblastoma cell lines, five days of treatment. In outline: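 Kelly, LAN-1, BE(2)-C and SH-SY5Y grown in DMEM with 10% FBS and 1% penicillin-streptomycin with glutamine, identity confirmed by STR profiling. Cells exposed to test compound over a 9-point concentration range for five days; viability read by ATP luminescence (CellTiter Glo) per manufacturer's instructions.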

The subject of assay [5] is histone H3 acetylation in BE(2)-C cells. Description: Immunoblot for acetylated histone H3. It counts as cell-based. Particulars: six hours of treatment. Summed up:
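BE(2)-C cells exposed to the test compound or DMSO for six hours; nuclear extracts then immunoblotted for acetylated histone H3.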

As for `CC1=C(/C=C/C(C)=C/C=C/C(C)=C/C(=O)O)C(C)(C)CCC1` [ATRA, all-trans retinoic acid], in the assay with BE(2)-C cells [1], the “induction of the differentiation signature (differentiation score)” value (shortened to “induction … (differentiation score)”) is reported as “induce the differentiation signature in a dose-dependent manner”.
Regarding `C[C@H](CO)N1C[C@H](C)[C@H](CN(C)Cc2ccc(C(=O)Nc3ccccc3N)cc2)Oc2ccc(N(C)C)cc2C1=O` [BRD6819], the “induction … (differentiation score)” value in the assay on BE(2)-C cells [1] is recorded as “induced the differentiation signature in a manner similar to BRD8430”. The “induction of the differentiation signature” value in the assay with SH-SY5Y is reported as “confirmed to induce the differentiation signature”.
Consider `Nc1ccccc1NC(=O)c1ccc(CNC(=O)OCc2cccnc2)cc1` [MS-275], for which, in the assay with BE(2)-C cells [1], the “induction … (differentiation score)” value is given as “significantly induced differentiation at multiple concentrations”.
On the same count and under the same terms, under `CC1=C(/C=C/C(C)=C/C=C/C(C)=C\C(=O)O)C(C)(C)CCC1` [cisRA, 13-cis retinoic acid] stands “induce the differentiation signature in a dose-dependent manner”; under `CC(=O)Nc1ccc(C(=O)Nc2ccccc2N)cc1` [CI-994], “significantly induced differentiation at multiple concentrations”.
Consider `O=C(CCCCCCC(=O)Nc1ccccc1)NO` [Vorinostat, vorinostat], for which the “induction … (differentiation score)” value in the assay on BE(2)-C cells [1] is given as “significantly induced differentiation at multiple concentrations”.
The same measure, in the same setting: with `C[C@H](CO)N1C[C@H](C)[C@H](CN(C)Cc2ccc(C(=O)Nc3ccccc3N)cc2)Oc2c(cccc2N(C)C)C1=O` [BRD6332] the entry was “greatly dampened differentiation activity”.
In the case of `C[C@H](CO)N1C[C@H](C)[C@H](CN(C)Cc2ccc(C(=O)Nc3ccccc3N)cc2)Oc2ccc(N(C)C)cc2CC1=O` [BRD8430], the “IC50 for inhibition of the other HDACs” value in the assay with HDACs 4-9 is on record as “not able to determine IC50 values”. In the assay on BE(2)-C cells [1], the “induction … (differentiation score)” value is “significantly inducing the signature at all eight concentrations tested”. For the same molecule, in the assay with BE(2)-C cells [1] (two days, eight concentrations), the “AUC of the differentiation score across eight concentrations” value was “highest AUC value of the 32 compounds evaluated”. Besides, the “induction of the differentiation signature” value in the assay on SH-SY5Y is on record as “confirmed to induce the differentiation signature”; in assay [2] it was “induce the differentiation signature in a concentration-dependent manner”. The “morphologic changes consistent with differentiation” value in the assay with BE(2)-C cells [3] is listed as “induced morphologic changes, including neurite outgrowth”. Further, in assay [4], the viability entry is given as “reduced the viability”. Besides, the “histone H3 acetylation” value in assay [5] was “increased histone H3 acetylation in a concentration-dependent manner”.
